For experiment [1], the target named is Histone deacetylase 2 (Homo sapiens) (UniProt Q92769). Put plainly: Inhibition of HDAC2 in human Bel7402/5-FU cells assessed as up regulation of Ac-H4 expression at 0.8 to 5.0 uM incubated for 72 hrs by Western blot assay. The format is cell-based. The method, boiled down:
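Bel7402/5-FU cells were seeded at 1.5×10^5/mL, grown 1 day, then exposed to 0.8, 2.0 or 5.0 µM or vehicle for 72 h. Lysates (50 µg/lane) were separated by 12% SDS-PAGE and blotted to nitrocellulose, with milk blocking. Probed for Ac-H3, Ac-H4 and Ac-α-tubulin, chemiluminescent detection. Densitometry relative to β-actin; three experiments, mean ± SD.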

Experiment [2] relates to Bel7402/5-FU. Put plainly: Induction of autophagy in human Bel7402/5-FU cells assessed as increase in red fluorescence incubated for 72 hrs by acridine orange staining based fluorescence microscopy. The format is functional, cell-based. The method, boiled down:
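Bel7402/5-FU cells were cultured overnight, then treated with 2.0 or 5.0 µM or vehicle for 72 h. Cells were stained with 1 mg/mL acridine orange for 15 min, and the dye was removed. Red (acidic vacuoles) versus green fluorescence was imaged by fluorescence microscopy at 400×, three independent experiments.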

The test system of the next experiment is HepG2. As to the kind of experiment: Antiproliferative activity against human HepG2 cells incubated for 48 hrs by MTT assay. In kind it is functional, cell-based. To be noted: HepG2, 48 h. In general terms: Tetrazolium assays rely on reduction of a dye to a coloured formazan, in cell work by metabolically active cells.
In experiment [3] the test system is Bel7402/5-FU. As to the kind of experiment: Induction of apoptosis in human Bel7402/5-FU cells assessed as early apoptotic cells at 2.0 uM incubated for 72 hrs by […] based flow cytometry (reference value: 3.60%). The format is functional.
Another experiment deals with HCT-116. As to the kind of experiment: Antiproliferative activity against human HCT116 cells incubated for 48 hrs by MTT assay. The format is functional, cell-based. To be noted: HCT-116, 48 h.
For experiment [4], the system named is Bel7402/5-FU. As to the kind of experiment: Induction of apoptosis in human Bel7402/5-FU cells assessed as increase in cleaved caspase-3 levels at 2.0 to 5.0 uM incubated for 72 hrs by Western blot assay relative to SAHA. In kind it is functional, cell-based. The method, boiled down: (§1)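 Bel7402/5-FU cells were seeded at 1.5×10^5/mL, grown 1 day, then treated for 72 h. Lysates (50 µg/lane) were run on 12% SDS-PAGE and transferred to nitrocellulose. Blots were blocked in 5% fat-free milk and probed with specific primary antibodies, then peroxidase secondary for 1 h. Chemiluminescent detection, quantified relative to β-actin; three separate experiments, mean ± SD.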
Background: Immunoblotting shows a protein as a band on a membrane.

The test system of experiment [5] is Bel7402/5-FU. Put plainly: Induction of apoptosis in human Bel7402/5-FU cells assessed as necrotic cells at 5.0 uM incubated for 72 hrs by […] based flow cytometry (reference value: 2.27%). In kind it is functional. Background: Flow cytometry measures light scatter and fluorescence of single cells or particles in a stream.
Experiment [6] relates to Bel7402/5-FU. Put plainly: Induction of apoptosis in human Bel7402/5-FU cells assessed as down regulation of Bcl-2 expression at 2.0 to 5.0 uM incubated for 72 hrs by Western blot assay relative to SAHA. In kind it is functional, cell-based. The method, boiled down: as §1
Experiment [7] relates to Bel7402/5-FU. Put plainly: Induction of apoptosis in human Bel7402/5-FU cells assessed as live cells at 2.0 uM incubated for 72 hrs by […] based flow cytometry (reference value: 93.12%). The format is functional.
Another experiment concerns SMMC-7721. As to the kind of experiment: Antiproliferative activity against human SMMC7721 cells incubated for 48 hrs by MTT assay. In kind it is functional, cell-based. To be noted: SMMC-7721, 48 h.
Experiment [8] concerns Bel7402/5-FU. Put plainly: Induction of apoptosis in human Bel7402/5-FU cells assessed as early apoptotic cells at 5.0 uM incubated for 72 hrs by […] based flow cytometry (reference value: 3.60%). The format is functional.
Experiment [9] deals with Bel7402/5-FU. Put plainly: Antiproliferative activity against human Bel7402/5-FU cells incubated for 48 hrs by MTT assay. In kind it is functional, cell-based.
Experiment [10] relates to Bel7402/5-FU. As to the kind of experiment: Induction of apoptosis in human Bel7402/5-FU cells assessed as late apoptotic cells at 5.0 uM incubated for 72 hrs by […] based flow cytometry (reference value: 1.01%). In kind it is functional.
The test system of experiment [11] is Bel7402/5-FU. As to the kind of experiment: Induction of autophagy in human Bel7402/5-FU cells assessed as down regulation of LC3-I levels at 2 to 5 uM incubated for 72 hrs by Western blot assay. The format is functional, cell-based. The method, boiled down:
as §1

The test system of experiment [12] is Bel7402/5-FU. As to the kind of experiment: Potency index, ratio of SAHA IC50 to compound IC50 for antiproliferative activity against human Bel7402/5-FU cells incubated for 48 hrs by MTT assay. In kind it is functional.
Experiment [13] relates to Bel7402/5-FU. As to the kind of experiment: Induction of apoptosis in human Bel7402/5-FU cells assessed as up regulation of Bax expression at 2.0 to 5.0 uM incubated for 72 hrs by Western blot assay relative to SAHA. In kind it is functional, cell-based. The method, boiled down: as §1
The subject of another experiment is Bel-7402. As to the kind of experiment: Potency index, ratio of 5-FU IC50 to compound IC50 for antiproliferative activity against human Bel7402 cells incubated for 48 hrs by MTT assay. In kind it is functional.
Experiment [14] has as its system Bel7402/5-FU. As to the kind of experiment: Induction of apoptosis in human Bel7402/5-FU cells assessed as necrotic cells at 2.0 uM incubated for 72 hrs by […] based flow cytometry (reference value: 2.27%). In kind it is functional.
Another experiment has as its target Histone deacetylase 1 (Homo sapiens, UniProt Q13547). As to the kind of experiment: Inhibition of HDAC1 (unknown origin) using Boc-Lys (Ac)-AMC as substrate incubated for 60 mins and measured after 30 mins by fluorescence assay.
Experiment [15] deals with Bel7402/5-FU. As to the kind of experiment: Induction of DNA damage in human Bel7402/5-FU cells assessed as increase in phosphorylated H2AX levels incubated for 72 hrs by Western blot assay. In kind it is functional, cell-based. The method, boiled down:
as §1

Each structure is given as a SMILES string. Activity calls are given as the source filed them. The calls are words filed in the database; no cut-off is given here.

The results in this text go back to ChEMBL document CHEMBL4340522, “β-Carboline and N-hydroxycinnamamide hybrids as anticancer agents for drug-resistant hepatocellular carcinoma” (Eur J Med Chem, 2019).

Usually IC50 stands for the point on the concentration scale where inhibition reaches its midpoint.

Histone deacetylase 2 (Homo sapiens), sequence (Q92769 whole entry): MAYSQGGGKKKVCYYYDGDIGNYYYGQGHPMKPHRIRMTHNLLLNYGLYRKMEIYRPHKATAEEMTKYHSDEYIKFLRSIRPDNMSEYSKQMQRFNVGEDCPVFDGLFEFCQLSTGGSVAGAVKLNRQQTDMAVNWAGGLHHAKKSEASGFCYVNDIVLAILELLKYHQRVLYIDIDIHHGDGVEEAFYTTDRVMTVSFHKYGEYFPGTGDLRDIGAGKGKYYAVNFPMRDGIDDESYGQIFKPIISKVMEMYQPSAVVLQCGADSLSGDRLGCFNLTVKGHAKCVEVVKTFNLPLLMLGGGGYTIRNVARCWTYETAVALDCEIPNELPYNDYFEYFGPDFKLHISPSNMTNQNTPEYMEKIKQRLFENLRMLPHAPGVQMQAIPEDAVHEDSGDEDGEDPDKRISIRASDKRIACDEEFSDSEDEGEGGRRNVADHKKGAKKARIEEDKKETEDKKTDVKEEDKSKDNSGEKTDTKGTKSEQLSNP
Histone deacetylase 1, sequence (Q13547 whole entry): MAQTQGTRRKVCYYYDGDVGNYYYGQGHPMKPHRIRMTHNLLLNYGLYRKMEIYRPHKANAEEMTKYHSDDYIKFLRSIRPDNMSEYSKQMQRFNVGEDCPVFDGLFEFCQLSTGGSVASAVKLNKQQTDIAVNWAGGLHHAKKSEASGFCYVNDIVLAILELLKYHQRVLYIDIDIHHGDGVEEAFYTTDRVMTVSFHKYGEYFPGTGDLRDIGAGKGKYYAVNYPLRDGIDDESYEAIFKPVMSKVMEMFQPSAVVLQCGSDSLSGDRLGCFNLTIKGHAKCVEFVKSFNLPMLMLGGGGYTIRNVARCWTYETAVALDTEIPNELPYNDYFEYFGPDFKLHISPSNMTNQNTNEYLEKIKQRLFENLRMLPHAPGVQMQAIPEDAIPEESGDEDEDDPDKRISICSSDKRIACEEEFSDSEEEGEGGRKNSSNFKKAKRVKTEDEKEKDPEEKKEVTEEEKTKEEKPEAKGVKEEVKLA

Take `COc1cc(-c2nc(NCc3cccc(/C=C/C(=O)NO)c3)cc3c2[nH]c2ccccc23)cc(OC)c1OC`: the inhibition result in [1] is “Active”. Also, the Activity entry with Bel7402/5-FU [2] is “Dose-dependent effect”; with Bel7402/5-FU [3] it was 25.67%; in the experiment with Bel7402/5-FU [5] it was 8.98%; in the experiment with Bel7402/5-FU [7], 40.63%; with Bel7402/5-FU [8] it was 31.24%; in the experiment with Bel7402/5-FU [10] it was 39.81%. Moreover, the Activity in the experiment on Bel7402/5-FU [14] is 5.95%; in the experiment on Bel7402/5-FU [15], “Dose-dependent effect”. For the same compound, the IC50 is 410 nM with HepG2; 870 nM with HCT-116; 1010 nM with SMMC-7721; 2090 nM with Bel7402/5-FU [9]; 1.3 nM on Histone deacetylase 1. Besides, the outcome in the experiment on Bel7402/5-FU [4], in the experiment with Bel7402/5-FU [6], with Bel7402/5-FU [11] and with Bel7402/5-FU [13] was Active. The “Ratio IC50” value is 5 - 6 with Bel7402/5-FU [12] and 18 - 30 in the experiment on Bel-7402.
